Test results as given in ChEMBL document CHEMBL4400543, “Identification and Characterization of AES-135, a Hydroxamic Acid-Based HDAC Inhibitor That Prolongs Survival in an Orthotopic Mouse Model of Pancreatic Cancer” (J Med Chem, 2019).
Active and inactive are the calls of the source.

Key:
[1] = target: T1, Protein deacetylase HDAC6 (Homo sapiens, UniProt Q9UBN7); test: Inhibition of recombinant human HDAC6 expressed in SF9 baculoviral system using FAM-labeled acetylated peptide as substrate by EMSA
T1 sequence (Q9UBN7 whole entry): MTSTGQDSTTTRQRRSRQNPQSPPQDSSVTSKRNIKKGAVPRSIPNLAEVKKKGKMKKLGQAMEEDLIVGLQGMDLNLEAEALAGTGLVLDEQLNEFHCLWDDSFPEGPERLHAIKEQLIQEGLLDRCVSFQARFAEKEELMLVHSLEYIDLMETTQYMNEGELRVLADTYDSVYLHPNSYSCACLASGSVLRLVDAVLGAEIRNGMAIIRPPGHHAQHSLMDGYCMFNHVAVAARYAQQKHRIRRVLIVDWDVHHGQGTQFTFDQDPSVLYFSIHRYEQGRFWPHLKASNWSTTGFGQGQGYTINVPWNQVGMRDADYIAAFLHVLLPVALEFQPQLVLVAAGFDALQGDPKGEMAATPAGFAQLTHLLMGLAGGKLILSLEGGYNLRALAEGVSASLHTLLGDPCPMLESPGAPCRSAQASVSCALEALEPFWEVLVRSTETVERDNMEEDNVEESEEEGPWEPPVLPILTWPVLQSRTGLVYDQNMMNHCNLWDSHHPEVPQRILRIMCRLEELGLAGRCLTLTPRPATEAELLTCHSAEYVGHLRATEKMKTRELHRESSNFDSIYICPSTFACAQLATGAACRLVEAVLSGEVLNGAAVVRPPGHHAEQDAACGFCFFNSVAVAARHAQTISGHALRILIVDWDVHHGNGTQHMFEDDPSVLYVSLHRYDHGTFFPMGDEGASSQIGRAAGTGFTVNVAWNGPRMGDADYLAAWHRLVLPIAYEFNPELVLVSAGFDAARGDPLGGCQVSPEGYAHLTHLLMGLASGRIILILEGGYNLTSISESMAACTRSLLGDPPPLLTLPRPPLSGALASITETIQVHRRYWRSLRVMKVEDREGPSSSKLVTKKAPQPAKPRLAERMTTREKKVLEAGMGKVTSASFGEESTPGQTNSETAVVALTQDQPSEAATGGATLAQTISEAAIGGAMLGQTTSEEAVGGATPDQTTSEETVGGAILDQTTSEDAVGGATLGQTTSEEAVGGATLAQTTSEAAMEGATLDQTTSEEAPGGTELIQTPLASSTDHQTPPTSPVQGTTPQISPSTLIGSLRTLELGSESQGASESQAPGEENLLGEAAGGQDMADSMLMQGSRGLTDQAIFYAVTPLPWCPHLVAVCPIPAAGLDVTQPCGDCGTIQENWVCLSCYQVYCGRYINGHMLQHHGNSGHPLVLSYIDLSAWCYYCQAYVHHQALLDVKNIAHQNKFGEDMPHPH
Outline: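 Full-length recombinant human enzyme from an Sf9 baculovirus system, in 100 mM HEPES pH 7.5 with 25 mM KCl, 0.1% BSA, 0.01% Triton X-100 and 1% DMSO. Final enzyme was 0.5 nM for HDAC3, 60 nM for HDAC6 and 5.0 nM for HDAC8. FAM-acetylated peptide was 1 μM. The read-out was product/(substrate+product) by microfluidic mobility shift, with inhibition set against DMSO and no-enzyme controls (quadruplicate). Compounds were tested at 12 threefold-spaced concentrations, and IC50 came from a four-parameter sigmoid fit.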

Histone deacetylase 3 = Histone deacetylase 3 (Homo sapiens, UniProt O15379); test: Inhibition of recombinant human HDAC3 expressed in SF9 baculoviral system at 10 uM using FAM-labeled acetylated peptide as substrate by EMSA relative to control
Histone deacetylase 3, sequence (O15379 whole entry): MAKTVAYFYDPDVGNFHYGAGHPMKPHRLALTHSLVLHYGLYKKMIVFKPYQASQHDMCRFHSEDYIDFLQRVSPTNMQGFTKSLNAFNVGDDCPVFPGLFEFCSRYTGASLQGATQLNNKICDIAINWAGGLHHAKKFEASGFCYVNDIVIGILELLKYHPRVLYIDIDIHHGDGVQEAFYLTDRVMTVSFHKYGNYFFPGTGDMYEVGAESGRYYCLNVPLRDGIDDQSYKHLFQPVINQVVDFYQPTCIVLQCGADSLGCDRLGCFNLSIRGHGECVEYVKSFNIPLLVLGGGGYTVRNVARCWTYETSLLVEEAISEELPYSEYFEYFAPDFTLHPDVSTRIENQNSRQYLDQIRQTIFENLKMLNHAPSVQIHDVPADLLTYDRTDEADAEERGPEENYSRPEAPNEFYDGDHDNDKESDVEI
Outline: (§1)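 Single-point screen at 10 μM compound, using full-length recombinant human enzyme expressed in Sf9 cells. Buffer was HEPES pH 7.5 with KCl, BSA and Triton X-100, and 1% DMSO. Final enzyme was 0.5 nM for HDAC3, 60 nM for HDAC6 and 5.0 nM for HDAC8, with 1 μM FAM-acetylated peptide. Percent inhibition was derived from the product sum ratio relative to DMSO-only (0%) and no-enzyme (100%) controls.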

[2] = target: Protein deacetylase HDAC6 (Homo sapiens) (UniProt Q9UBN7); test: Inhibition of recombinant human HDAC6 expressed in SF9 baculoviral system at 10 uM using FAM-labeled acetylated peptide as substrate by EMSA relative to control; outline: as §1
[3] = target: Polyamine deacetylase HDAC10 (Homo sapiens) (UniProt Q969S8); test: Inhibition of recombinant human HDAC10 expressed in SF9 baculoviral system at 10 uM using FAM-labeled acetylated peptide as substrate by EMSA relative to control
Polyamine deacetylase HDAC10 (Homo sapiens), sequence (Q969S8 whole entry): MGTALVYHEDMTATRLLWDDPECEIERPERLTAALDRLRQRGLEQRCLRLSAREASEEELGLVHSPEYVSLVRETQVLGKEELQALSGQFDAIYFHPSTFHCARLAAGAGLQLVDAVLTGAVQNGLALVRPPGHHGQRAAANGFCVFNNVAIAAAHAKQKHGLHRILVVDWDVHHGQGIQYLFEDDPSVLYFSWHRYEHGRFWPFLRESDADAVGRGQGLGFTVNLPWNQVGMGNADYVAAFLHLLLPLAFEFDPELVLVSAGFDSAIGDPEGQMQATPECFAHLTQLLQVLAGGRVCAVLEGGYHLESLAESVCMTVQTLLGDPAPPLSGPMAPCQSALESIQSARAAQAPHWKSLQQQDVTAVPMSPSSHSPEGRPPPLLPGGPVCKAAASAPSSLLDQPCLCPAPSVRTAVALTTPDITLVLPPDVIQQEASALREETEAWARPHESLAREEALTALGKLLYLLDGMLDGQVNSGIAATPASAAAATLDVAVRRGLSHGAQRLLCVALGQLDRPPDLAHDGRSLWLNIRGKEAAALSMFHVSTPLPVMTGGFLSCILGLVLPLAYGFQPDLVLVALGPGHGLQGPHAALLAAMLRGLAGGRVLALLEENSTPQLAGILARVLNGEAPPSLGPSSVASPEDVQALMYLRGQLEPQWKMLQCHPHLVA
Outline: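 Full-length recombinant human HDACs from an Sf9 baculovirus system. Single-point screen at 10 μM by microfluidic mobility-shift assay with FAM-labeled acetylated peptide substrate. Buffer: 100 mM HEPES pH 7.5, 25 mM KCl, 0.1% BSA, 0.01% Triton X-100, 1% DMSO. % inhibition from product/(substrate + product) against no-inhibitor and no-enzyme controls.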

MV4-11 = test: Cytotoxicity against human MV4-11 cells at 50 uM after 72 hrs by CellTiter-Blue assay; format: functional, cell-based
Outline: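 Cells in 10% FBS medium, 10 000 cells/well, treated 24 h after plating. Twofold dilution series from a 50.0 μM top dose to 0.097656 μM, in triplicate, 0.5% DMSO vehicle. 72 h at 37 °C, 5% CO2. CellTiter-Blue for 1–4 h, fluorescence 560/590 nm. IC50 by nonlinear regression.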

PC-3 = test: Cytotoxicity against human PC3 cells at 50 uM after 72 hrs by CellTiter-Blue assay; format: functional, cell-based
[4] = Drug uptake in NSG mouse serum at 20 mg/kg, ip administered as single dose and measured at 1 hr by HPLC-MS/MS analysis; format: ADME, organism-based; settings: read-out: Drug uptake
Outline: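 NSG mice given a single 20 mg/kg IP dose in Cremophor EL/EtOH (1:1, 4% final volume)/sterile saline. Tail-vein blood at 0.5, 1, 2, 4, 8 and 24 h, n = 2. Drug quantified in serum/plasma. Half-life and clearance calculated assuming 100% bioavailability.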

Pa03C = test: Cytotoxicity against human Pa03C monolayer cells assessed as reduction in tumor spheroid intensity after 72 hrs by Alamar Blue assay; format: functional, cell-based
Outline: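 Monolayer proliferation of STR-authenticated, mycoplasma-checked patient-derived PDAC lines and mouse KPC cells. Plated at 2000 cells/well, treated 72 h, read by alamarBlue. At least triplicate, n = 3–5.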

Panc1005 = test: Cytotoxicity against human Panc 10.05 cells assessed as reduction in tumor spheroid intensity after 72 hrs by Alamar Blue assay; format: functional, cell-based; settings: Panc1005, 72 h
Outline: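 3D spheroids of patient-derived PDAC cells (tomato red) alone or with CAF19 cells, plus CAF cultures. Imaging read-outs: area is the μ2 of objects above a tomato red intensity threshold; intensity is summed red or green pixel fluorescence after background removal. n = 3–5.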

[5] = Stability of the compound in DMSO at 10 mM after 16 hrs in presence of 100 fold excess reduced L-glutathione by 19F NMR analysis; format: physicochemical; settings: 10000 µM

CC(C)(C)c1ccc(CN(C(=O)CN(Cc2c(F)c(F)c(F)c(F)c2F)S(=O)(=O)c2ccc(F)cc2)c2ccc(C(=O)NO)cc2)cc1
IC50 [1]: 190 nM
inhibition (Histone deacetylase 3): 98%
inhibition [2]: 98%
inhibition [3]: 70%
Activity (MV4-11): Active
Activity (PC-3): Active
concentration at 1 h [4]: 5400 ng/mL
IC50 (Pa03C): 3400 nM
IC50 (Panc1005): 600 nM
Stability [5]: Stable
